Results reported in ChEMBL document CHEMBL1121507, “Bronchodilator and antiulcer phenoxypyrimidinones” (1980).

Tests used:
[1] = test system: Cavia porcellus; assay: Evaluation of bronchodilator activity at dose 60 mg/kg perorally 1 hr prior to histamine aerosol exposure.; format: functional; settings: route oral
Procedure, shortened: (§1)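 Guinea pigs received drug po, dissolved in 1 N HCl or suspended in vehicle, 1 h before challenge. The challenge was 0.4% aqueous histamine nebulized at 6 psi into a closed chamber. Respiratory status was scored 0–4 (4 = unconsciousness). Percent protection compares the total score of 8 treated animals with a control group of 8 (control = 0, complete protection = 100), giving a single value.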

[2] = test system: Cavia porcellus; assay: Respiratory status of guinea pigs exposed to histamine aerosol expressed as percent protection at a dose of 10 mg/kg (po); format: functional; procedure, shortened: as §1
[3] = test system: Cavia porcellus; assay: Respiratory status of guinea pigs exposed to histamine aerosol expressed as percent protection at a dose of 3 mg/kg (po); format: functional; procedure, shortened: as §1
[4] = test system: Cavia porcellus; assay: Respiratory status of guinea pigs exposed to histamine aerosol expressed as percent protection at a dose of 30 mg/kg (po); format: functional; procedure, shortened: as §1
[5] = test system: Cavia porcellus; assay: Respiratory status of guinea pigs exposed to histamine aerosol expressed as percent protection at a dose of 60 mg/kg (po); format: functional; procedure, shortened: as §1
[6] = test system: Rattus norvegicus; assay: Evaluation of antiulcer activity (% decrease in total number of lesions in cold-restraint, stressed rats) at peroral dose 10 mg/kg.; format: functional; settings: route oral
Procedure, shortened: (§2)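 Nonfasted female Sprague–Dawley rats (90–120 g) were immobilized supine and held at 12 °C for 3 h to induce gastric ulceration. Drug was suspended in saline with 10 g/L carboxymethylcellulose and 1 g/L Tween 80 and given po or ip 3 h before stress. Rats were then killed and stomachs removed. Readout: percent decrease in total lesion number versus controls. Active: p ≤ 0.05.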

[7] = test system: Rattus norvegicus; assay: Evaluation of antiulcer activity( percent decrease in total number of lesions in cold-restraint, stressed rats) at intraperitoneal dose at 100 mg/kg; Inactive; format: functional; procedure, shortened: as §2
[8] = test system: Cavia porcellus; assay: Respiratory status of guinea pigs exposed to histamine aerosol expressed as percent protection 2 hr at a dose of 60 mg/kg (po)
[9] = test system: Cavia porcellus; assay: Respiratory status of guinea pigs exposed to histamine aerosol expressed as percent protection 4 hr at a dose of 60 mg/kg (po)
[10] = test system: Cavia porcellus; assay: Respiratory status of guinea pigs exposed to histamine aerosol expressed as percent protection 8 hr at a dose of 60 mg/kg (po)
[11] = test system: Rattus norvegicus; assay: Evaluation of antiulcer activity( percent decrease in total number of lesions in cold-restraint, stressed rats) at intraperitoneal dose at 32 mg/kg; Inactive; format: functional; procedure, shortened: as §2
[12] = test system: Rattus norvegicus; assay: Evaluation of antiulcer activity( percent decrease in total number of lesions in cold-restraint, stressed rats) at intraperitoneal dose at 100 mg/kg; Active; format: functional; procedure, shortened: as §2
[13] = test system: Cavia porcellus; assay: Respiratory status of guinea pigs exposed to histamine aerosol expressed as percent protection 2 hr at a dose of 60 mg/kg (po); format: functional
Procedure, shortened: (§3)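 Duration study in guinea pigs: 60 mg/kg po given 2, 4 or 8 h before exposure to aerosol from 0.4% aqueous histamine nebulized at 6 psi in a closed chamber. Respiratory distress was scored 0–4. Percent protection compares the total score of 8 treated animals with 8 controls (control = 0, complete protection = 100).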

[14] = test system: Cavia porcellus; assay: Respiratory status of guinea pigs exposed to histamine aerosol expressed as percent protection 4 hr at a dose of 60 mg/kg (po); format: functional; procedure, shortened: as §3
[15] = test system: Cavia porcellus; assay: Respiratory status of guinea pigs exposed to histamine aerosol expressed as percent protection 8 hr at a dose of 60 mg/kg (po); format: functional; procedure, shortened: as §3
[16] = test system: Rattus norvegicus; assay: Evaluation of antiulcer activity (percent decrease in total number of lesions in cold-restraint, stressed rats) at peroral dose 10 mg/kg; Active; format: functional; settings: route oral; procedure, shortened: as §2

Row | Structure (SMILES) | Protection [1] | Decrease [6] | Decrease [7] | further results
1 | Oc1ncncc1Oc1ccccc1Cl | 13% | – | – | –
2 | Oc1ncc(Oc2ccc(Cl)cc2)cn1 | 92% | 7% | 0% | Protection [2]: 37%; Protection [3]: 22%; Protection [4]: 71%; Protection [5]: 92%; Protection [8]: 94%; Protection [9]: 94%; Protection [10]: 88%
3 | Oc1ncncc1Oc1cccc(Cl)c1 | 13% | – | – | Decrease [11]: 18%
4 | COc1ccc(Oc2cncnc2O)cc1 | 26% | 0% | – | –
5 | Cc1cc(C)cc(Oc2cnc(O)nc2)c1 | 38% | 50% | – | Decrease [12]: 53%
6 | Cc1ccc(Oc2cnc(O)nc2)cc1 | 86% | – | 0% | Protection [13]: 86%; Protection [14]: 8%; Protection [15]: 10%; Protection [2]: 18%; Protection [3]: 2%; Protection [4]: 81%; Protection [5]: 86%; Decrease [16]: 57%
7 | Oc1ncc(Oc2ccc(Cl)cc2Cl)cn1 | 47% | 22% | 19% | –
8 | Cc1ccc(Oc2cnc(O)nc2)cc1C | 14% | 54% | 53% | –
9 | Cc1cccc(Oc2cnc(O)nc2O)c1 | 7% | 0% | – | Decrease [12]: 67%
10 | CSc1ccc(Oc2cnc(O)nc2)cc1 | 55% | 0% | 0% | –
11 | Oc1ncc(Oc2ccccc2)cn1 | 28% | – | – | Decrease [16]: 37%; Decrease [12]: 81%
12 | Cc1ccccc1Oc1cnc(O)nc1 | 6% | 0% | 25% | –
13 | COc1ccc(Oc2cnc(O)nc2)cc1 | 45% | 0% | 0% | –
14 | CCc1ccc(Oc2cnc(O)nc2)cc1 | 98% | 0% | 27% | –
15 | CCc1cccc(Oc2cnc(O)nc2)c1 | 3% | 28% | – | Decrease [12]: 53%
16 | Cc1cc(Oc2cnc(O)nc2)ccc1Cl | 6% | 0% | 14% | –
17 | Oc1ncncc1Oc1ccccc1 | 23% | 0% | – | –
18 | Cc1cccc(Oc2cncnc2O)c1 | 28% | 0% | – | –
19 | Oc1ncc(Oc2ccc(Br)cc2)cn1 | 90% | 0% | 0% | –
20 | Oc1ncc(Oc2cccc(Cl)c2)cn1 | 22% | 22% | 0% | –
